According to ChEMBL document CHEMBL1128485, “(E)-4-(2-[[3-(indol-5-yl)-1-oxo-2-butenyl]amino]phenoxy)butyric acid derivatives: a new class of steroid 5 alpha-reductase inhibitors in the rat prostate. 1” (J Med Chem, 1995):

Each compound was assayed against T1, Steroid 5-alpha-reductase (Rattus norvegicus, UniProt P24008+P31214) (assay: (§1) Inhibitory activity against Steroid 5-alpha-reductase in prostates from male rats). Details: not given.
T1 sequence (P24008 whole entry): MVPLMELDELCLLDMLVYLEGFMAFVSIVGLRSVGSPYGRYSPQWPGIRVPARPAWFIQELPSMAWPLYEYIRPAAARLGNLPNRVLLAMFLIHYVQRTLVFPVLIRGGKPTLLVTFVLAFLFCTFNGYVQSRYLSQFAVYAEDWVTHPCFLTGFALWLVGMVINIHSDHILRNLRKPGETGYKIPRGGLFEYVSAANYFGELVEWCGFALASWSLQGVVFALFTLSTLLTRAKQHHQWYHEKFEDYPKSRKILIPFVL
T1 sequence (P31214 whole entry): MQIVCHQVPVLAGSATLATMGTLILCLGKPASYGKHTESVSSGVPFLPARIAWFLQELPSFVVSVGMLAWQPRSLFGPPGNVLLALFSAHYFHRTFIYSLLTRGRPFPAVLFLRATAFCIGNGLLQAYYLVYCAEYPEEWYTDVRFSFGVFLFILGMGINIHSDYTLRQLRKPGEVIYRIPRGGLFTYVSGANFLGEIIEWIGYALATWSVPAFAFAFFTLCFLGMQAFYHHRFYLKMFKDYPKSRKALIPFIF
Type: tissue-based, Prostate gland
Outline: (§2)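 Ventral prostate from male Wistar rats (200–300 g), homogenized in ice-cold 0.32 M sucrose, 1 mM DTT, 20 mM sodium phosphate pH 6.5. Particulate pellet spun at 140000g, stored at –80 °C, used at 1 mg protein. Compounds added in ethanol. Incubated 37 °C, 20 min, extracted with ethyl acetate. [14C]T and DHT measured by TLC radioscan. IC50 given as mean ± SE of three experiments.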

Row | IC50 | SMILES
1 | 97 nM | C/C(=C\C(=O)Nc1ccccc1OCCCC(=O)O)c1ccc2c(ccn2Cc2ccc(F)cc2)c1
2 | 19 nM | C/C(=C\C(=O)Nc1ccccc1OCCCC(=O)O)c1ccc2c(ccn2C(C)c2ccccc2)c1 (stereo unspecified)
3 | 480 nM | COc1ccc(Cn2ccc3cc(/C(C)=C/C(=O)Nc4ccccc4OCCCC(=O)O)ccc32)cc1
4 | 6.3 nM | C/C(=C\C(=O)Nc1ccccc1OCCCC(=O)O)c1ccc2c(ccn2C(CC(C)C)c2ccccc2)c1 (stereo unspecified)
5 | 19 nM | C/C(=C\C(=O)Nc1ccccc1OCCCC(=O)O)c1ccc2c(ccn2C(c2ccccc2C)c2ccccc2C)c1
6 | 37 nM | C/C(=C\C(=O)Nc1ccccc1OCCCC(=O)O)c1ccc2c(ccn2C(c2ccccc2)c2ccccn2)c1 (stereo unspecified)
7 | 47 nM | C/C(=C\C(=O)Nc1ccccc1OCCCC(=O)O)c1ccc2c(ccn2C(c2ccccc2)c2cccnc2)c1 (stereo unspecified)
8 | 9.3 nM | CCCC(CC)n1ccc2cc(/C(C)=C/C(=O)Nc3ccccc3OCCCC(=O)O)ccc21 (stereo unspecified)
9 | 250 nM | C/C(=C\C(=O)Nc1ccccc1OCCCC(=O)O)c1ccc2c(ccn2Cc2cccc(C)c2)c1
10 | 5.6 nM | C/C(=C\C(=O)Nc1ccccc1OCCCC(=O)O)c1ccc2c(ccn2C(c2ccccc2)c2ccccc2)c1
11 | 8.1 nM | C/C(=C\C(=O)Nc1ccccc1OCCCC(=O)O)c1ccc2c(ccn2C(c2ccccc2)c2ccc(C(F)(F)F)cc2)c1 (stereo unspecified)
12 | 300 nM | C/C(=C\C(=O)Nc1ccccc1OCCCC(=O)O)c1ccc2c(ccn2Cc2ccc(C(F)(F)F)cc2)c1
13 | 6 nM | CCCCC(C)n1ccc2cc(/C(C)=C/C(=O)Nc3ccccc3OCCCC(=O)O)ccc21 (stereo unspecified)
14 | 19 nM | CCC(c1ccccc1)n1ccc2cc(/C(C)=C/C(=O)Nc3ccccc3OCCCC(=O)O)ccc21 (stereo unspecified)
15 | 170 nM | C/C(=C\C(=O)Nc1ccccc1OCCCC(=O)O)c1ccc2c(ccn2Cc2ccc(C(C)(C)C)cc2)c1
16 | 780 nM | C/C(=C\C(=O)Nc1ccccc1OCCCC(=O)O)c1ccc2c(ccn2C)c1
17 | 14 nM | C/C(=C\C(=O)Nc1ccc(C)cc1OCCCC(=O)O)c1ccc2c(ccn2C(c2ccccc2)c2ccccc2)c1
18 | 25 nM | CCCCCC(c1ccccc1)n1ccc2cc(/C(C)=C/C(=O)Nc3ccccc3OCCCC(=O)O)ccc21 (stereo unspecified)
19 | 120 nM | CCCCCCCn1ccc2cc(/C(C)=C/C(=O)Nc3ccccc3OCCCC(=O)O)ccc21
20 | 9.8 nM | COc1ccc(C(c2ccc(OC)cc2)n2ccc3cc(/C(C)=C/C(=O)Nc4ccccc4OCCCC(=O)O)ccc32)cc1
21 | 39 nM | C/C(=C\C(=O)Nc1ccccc1SCCCC(=O)O)c1ccc2c(ccn2C(c2ccccc2)c2ccccc2)c1
22 | 14 nM | C/C(=C\C(=O)Nc1ccccc1OCCCC(=O)O)c1ccc2c(ccn2C(C(C)C)C(C)C)c1
23 | 25 nM | C/C(=C\C(=O)Nc1ccccc1OCCCC(=O)O)c1ccc2c(ccn2C(c2ccccc2)C(C)C)c1 (stereo unspecified)
24 | 7.2 nM | CCCC(C(C)C)n1ccc2cc(/C(C)=C/C(=O)Nc3ccccc3OCCCC(=O)O)ccc21 (stereo unspecified)
25 | 25 nM | CCCCCC(CCCCC)n1ccc2cc(/C(C)=C/C(=O)Nc3ccccc3OCCCC(=O)O)ccc21
26 | 26 nM | C/C(=C\C(=O)Nc1ccccc1OCCCC(=O)O)c1ccc2c(ccn2C(c2ccccc2)c2ccncc2)c1 (stereo unspecified)

Continued, compound first:

Row | SMILES | IC50
27 | C/C(=C\C(=O)Nc1ccccc1OCCCC(=O)O)c1ccc2c(ccn2CC(C)(C)C)c1.Cc1ccccc1 | 84 nM
28 | COc1ccc(C(c2ccccc2)n2ccc3cc(/C(C)=C/C(=O)Nc4ccccc4OCCCC(=O)O)ccc32)cc1 (stereo unspecified) | 8.8 nM
29 | C/C(=C\C(=O)Nc1ccc(F)cc1OCCCC(=O)O)c1ccc2c(ccn2C(c2ccccc2)c2ccccc2)c1 | 3.6 nM
30 | C/C(=C\C(=O)Nc1cccc(F)c1OCCCC(=O)O)c1ccc2c(ccn2C(c2ccccc2)c2ccccc2)c1 | 15 nM
31 | CCCCc1ccc(Cn2ccc3cc(/C(C)=C/C(=O)Nc4ccccc4OCCCC(=O)O)ccc32)cc1 | 100 nM
32 | CCCC(c1ccccc1)n1ccc2cc(/C(C)=C/C(=O)Nc3ccccc3OCCCC(=O)O)ccc21 (stereo unspecified) | 9.1 nM
33 | CCCC(C)n1ccc2cc(/C(C)=C/C(=O)Nc3ccccc3OCCCC(=O)O)ccc21 (stereo unspecified) | 7.8 nM
34 | CCCCC(CCCC)n1ccc2cc(/C(C)=C/C(=O)Nc3ccccc3OCCCC(=O)O)ccc21 | 21 nM
35 | CCCn1ccc2cc(/C(C)=C/C(=O)Nc3ccccc3OCCCC(=O)O)ccc21 | 190 nM
36 | C/C(=C\C(=O)Nc1ccccc1OCCCC(=O)O)c1ccc2c(ccn2Cc2ccccc2C)c1 | 69 nM
37 | C/C(=C\C(=O)Nc1ccccc1OCCCC(=O)O)c1ccc2c(ccn2C(c2ccc(Cl)cc2)c2ccc(Cl)cc2)c1 | 25 nM
38 | CCCCn1ccc2cc(/C(C)=C/C(=O)Nc3ccccc3OCCCC(=O)O)ccc21 | 43 nM
39 | CCCCC(CC)n1ccc2cc(/C(C)=C/C(=O)Nc3ccccc3OCCCC(=O)O)ccc21 (stereo unspecified) | 7.1 nM
40 | C/C(=C\C(=O)Nc1ccccc1OCCCC(=O)O)c1ccc2c(ccn2C(c2ccc(C)cc2)c2ccc(C)cc2)c1 | 8.8 nM
41 | CCC(C)n1ccc2cc(/C(C)=C/C(=O)Nc3ccccc3OCCCC(=O)O)ccc21 (stereo unspecified) | 67 nM
42 | C/C(=C\C(=O)Nc1ccccc1OCCCC(=O)O)c1ccc2c(ccn2Cc2ccc(C)cc2)c1 | 88 nM
43 | C/C(=C\C(=O)Nc1ccccc1OCCCC(=O)O)c1ccc2c(ccn2CC(C)C)c1 | 160 nM
44 | CCCCC(c1ccccc1)n1ccc2cc(/C(C)=C/C(=O)Nc3ccccc3OCCCC(=O)O)ccc21 (stereo unspecified) | 9.8 nM
45 | CCCCCCn1ccc2cc(/C(C)=C/C(=O)Nc3ccccc3OCCCC(=O)O)ccc21 | 77 nM
46 | CC(C)=CCn1ccc2cc(/C(C)=C/C(=O)Nc3ccccc3OCCCC(=O)O)ccc21 | 120 nM
47 | CCCCCn1ccc2cc(/C(C)=C/C(=O)Nc3ccccc3OCCCC(=O)O)ccc21 | 23 nM

What follows are compounds tested against Steroid 5-alpha-reductase (Rattus norvegicus) (UniProt P24008+P31214) (assay: as §1). Details: Prostate gland; concentration not given here.
Type: tissue-based
Set-up: concentration or dose not given beside the values
Outline: as §2, with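 “protein. Reaction run in 40 mM phosphate pH 6.5 with 1 mM DTT, 150 µM NADPH and 3 µM [14C]testosterone.” for “protein.”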

Row | inhibition | SMILES
48 | 38% | C/C(=C\C(=O)Nc1cc(Cl)ccc1OCCCC(=O)O)c1ccc2c(ccn2C(c2ccccc2)c2ccccc2)c1
49 | 48% | C/C(=C\C(=O)Nc1ccccc1OCCCC(=O)O)c1ccc2c(ccn2C2CCCCC2)c1
50 | 26% | C/C(=C\C(=O)Nc1ccccc1OCCCC(=O)O)c1ccc2c(ccn2C(C)c2ccc3ccccc3c2)c1 (stereo unspecified)
51 | 8% | C/C(=C\C(=O)N(C)c1ccccc1OCCCC(=O)O)c1ccc2c(ccn2C(C)c2ccccc2)c1 (stereo unspecified)

The remaining lines, values behind:

Row | SMILES | inhibition
52 | C/C(=C\C(=O)Nc1ccccc1OCCCC(=O)O)c1ccc2c(ccn2C2c3ccccc3CCc3ccccc32)c1 | 31%
53 | CCCC(CCC)n1ccc2cc(/C(C)=C/C(=O)Nc3ccc(OCCCC(=O)O)cc3)ccc21 | 28%
54 | C/C(=C\C(=O)Nc1cc(C)ccc1OCCCC(=O)O)c1ccc2c(ccn2C(c2ccccc2)c2ccccc2)c1 | 45%
55 | CCCC(CCC)n1ccc2cc(/C(C)=C/C(=O)Nc3cccc(OCCCC(=O)O)c3)ccc21 | 19%
56 | C/C(=C\C(=O)Nc1cc(F)ccc1OCCCC(=O)O)c1ccc2c(ccn2C(c2ccccc2)c2ccccc2)c1 | 52%
